Source: PubChem (several laboratories)
The entries come from a sample that favours hits as a whole.
T cruzi repl: blocks replication of Trypanosoma cruzi; T. cruzi beta-gal in NIH3T3, luminescence, 90 h; inhibition, % (no concentration beside the values); actives 1.4% (n = 300,000); AID 1885;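 active = mean inhibition across valid replicates above about 55%, limit read from the data; inconclusive = mean below that limit but half or more replicates reach it; inactive = mean below it, under half of replicates reach it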;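 note: signal also drops with host cell toxicity which is not excluded here; 0% = plate median of DMSO wells and 100% = zero luminescence signal; higher percent means less beta-gal luminescence so fewer parasites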
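System: mouse NIH/3T3 fibroblasts infected with β-gal-expressing T. cruzi Tulahuen C4 / Input: NIH/3T3 cells, 5,000 per well / Buffer or medium: Low-serum DMEM with 2% FBS / Probe or stimulus: 5000 reporter trypomastigotes per well / Schedule: ≥90 h infection period, 3 h prior cell attachment / Measured by: GalScreen luminescence, 60 min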
HSF1 activator: increases HSF-1 driven luciferase reporter signal; AID 504408; activation, % at 9 µM; NIH3T3-HGL HSF-1 luciferase reporter, MG132, 8 h; 100% = twice DMSO control signal; actives 1.7% (n = 300,000);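 active = mean replicate activation of at least 50% with a set share of replicates each reaching 50%; inconclusive = only one of those two conditions met; inactive = mean below 50% and too few replicates reaching it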;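 note: 0% = median of the neutral control wells and 100% = twice that signal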
Hsp70 activator: Hsp70 transcriptional activation, primary screen; AID 1203; activation, % at 10 µM; HeLa Hsp70 promoter luciferase reporter, luminescence; scaled: vehicle 0, proteasome-inhibitor control 100%; actives 0.04% (n = 200,000);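 active = activation above the mean across all tested compounds plus 3 SD, cutoff set per campaign, cut at about 5.5% in these data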;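 note: 100% = MG132 at 30 µM as the positive control and 0% = DMSO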
HSF1 inhib: HSF1 inhibition. NIH3T3-HGL HSE-luciferase, MG132-induced, luminescence 8 h; hits give low values. activity change, negative = inhibition, % at 7.5 µM (by protocol). actives 0.77% (n = 300,000). AID 2098;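 active = more than half of replicate wells show activity change below -50%, luminescence cut by over half; inconclusive = some wells, but at most half, below -50%; inactive = no replicate well below -50%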;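 note: luciferase reports HSF-1 transcriptional activity via heat shock element; 0% = median of DMSO wells and -100% = zero luminescence signal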
Lmaj promast: Leishmania major promastigote growth inhibition; inhibition, % at 10 µM; Leishmania major promastigotes, resazurin fluorescence viability; actives 9% (n = 200,000); in the data active = inhibition above about 50%;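 note: promastigotes grown with compound for 44 hours at 28 °C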
An asterisk follows results filed as active; ? = inconclusive; . = no result shown.

SMILES	T cruzi repl	HSF1 activator	Hsp70 activator	HSF1 inhib	Lmaj promast
c1cnc2ccc(C(c3nnnn3C3CCCCC3)N3CCN4CCCC4C3)cc2c1 (configuration not stated)	-35	21	0	1	72*
Cc1noc(/C=C/N(C)C)c1S(=O)(=O)N1CCCC(C(=O)N2CCCCC2)C1 (configuration not stated)	12	-15	0	-1	-7
COc1cccc(C(=O)Nc2cccc3cccnc23)c1OC	2	17	.	7	.
O=C(N/N=C/c1c[nH]c2ccccc12)c1ccncc1	-13	-1	0	-1	56*
O=C(NNC(=O)C(c1ccccc1)c1ccccc1)c1ccccn1	44	-23	0	-26	99*
CC(=O)NC1CC2CCC(C1)N2Cc1ccc(C)cc1 (configuration not stated)	9	-21	0	-4	90*
COc1cccc(C(=O)NCCS(=O)(=O)NCc2ccc(Cl)cc2)c1	-3	6	.	0	.
O=C1NN(c2cccc(Br)c2)C(=O)/C1=C\c1ccc(N2CCOCC2)cc1	-23	-3	.	-2	.
Cc1ccccc1C(=O)NC[C@@H]1CCCN2CCCC[C@H]12	-4	-64	.	-56*	.
COc1ccc(OC)c(NC(=O)C(C)N2c3cccc4cccc(c34)S2(=O)=O)c1 (configuration not stated)	15	1	.	-6	.
Cc1occc1C(=O)N/N=C/c1ccc(-c2ccccc2)cc1	-3	34	.	6	.
C/C(=N\N=C(/N)SC1CC(=O)N(c2ccc(Br)cc2)C1=O)c1cccs1 (configuration not stated)	4	7	0	-3	100*
CC(C)C(=O)N1CCN(c2ccc([N+](=O)[O-])cc2Cl)CC1	2	-39	0	-20	50*
COc1ccccc1N(/N=C1\Sc2ccccc2C1=O)C(C)=O	0	-68	.	-68*	.
CCCC(=O)Oc1ccc(-c2nccc(C(OC)OC)n2)cc1	-23	13	0	-2	1
COc1ccc(S(=O)(=O)N(CC(=O)NCc2cccnc2)c2ccc(F)cc2)cc1OC	-3	0	0	-5	-1
Cc1[nH]c2ccccc2c1/C=N/Nc1nc(N2CCCCC2)nc(N2CCCCC2)n1	26	-5	0	-3	77*
COc1ccc(C)cc1-n1nnnc1SCC(=O)Nc1cccnc1Cl	-22	-18	0	-7	92*
Clc1ccc(CN2CCC(Cc3ccccc3)CC2)cc1	-2	-6	-1	-3	90*
Cc1c(N=C2C=CC(=O)c3ccccc32)c(=O)n(-c2ccccc2)n1C	6	34	0	23	101*
CC(=O)N=c1sccn1CC(=O)c1ccc([N+](=O)[O-])cc1	-14	58*	0	14	-3
CCCc1cc2c(cc1NC(=O)c1ccc(C)cc1)OCO2	3	9	0	-1	1
O=C(c1cccc(Cl)c1)N1CCN(CCCc2ccccc2)CC1	-3	6	.	7	.
CC1CC(C)CN(C(=O)c2ccc(CSc3nc4ccncc4[nH]3)cc2)C1 (configuration not stated)	12	-73	0	-67*	-6
O=C(NCC1CCCO1)c1cc2c([nH]c3ccccc32)c(-c2cccc(Br)c2)n1 (configuration not stated)	55*	34	.	24	.
SMILES	T cruzi repl	HSF1 activator	Hsp70 activator	HSF1 inhib	Lmaj promast
COc1ccc([C@@H]2C[C@@H](c3ccccc3)Oc3c(C)ccc(C(C)C)c32)cc1	13	-74	.	-66*	.
O=C(NCC(=O)N1CCCCCCC1)c1ccc(Br)o1	-13	-6	.	2	.
CC(C)(C)Nc1nc2cc([N+](=O)[O-])ccc2o1	8	7	.	4	.
CCC(C)(C)n1nnnc1C(c1ccc2ncccc2c1)N1CCN2CCCC2C1 (configuration not stated)	2	-5	0	-6	70*
Cc1cc(NC(=O)c2cc([N+](=O)[O-])cc([N+](=O)[O-])c2)n(-c2ccccc2)n1	53	33	0	0	89*
Cc1cc(C(=O)CCl)c(C)n1-c1cccc([N+](=O)[O-])c1	.	.	0	.	101*
CCc1ccc(-c2cc(C)no2)cc1S(=O)(=O)N1CCN(C(=O)c2ccco2)CC1	7	29	.	11	.
Cc1cc(C)nc(SCc2nc3ccccc3n2C)n1	-2	12	0	10	1
CC(C)C(c1nnnn1Cc1ccccc1)N(Cc1ccco1)Cc1cccs1 (configuration not stated)	48	-4	0	-3	21
CCc1ccc(NC(=O)CSc2ccc(-c3cccnc3)nn2)cc1	1	-81	.	-76*	.
Cc1c(CNC(=O)C2CCC(=O)N(CCc3ccccc3)C2)cnn1C (configuration not stated)	-11	-9	.	-13	.
CC(C)(C)c1ccc(NC(=S)NCc2cccs2)cc1	-1	145*	0	105	14
